Compound activity (PubChem BioAssay)
KCNK3 block: human KCNK3 channel inhibitors, primary screen, CHO cells, FluxOR thallium flux, B-score | Potassium channel subfamily K member 3 (Homo sapiens), O14649 | 0.84% of 340,000 active | AID 602410, 2012 | FluxOR fluorescence; active compounds read low | B-score at 10 µM;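 active = B-score under library mean minus 4 SD, starting fluorescence ratio at most library mean plus 5 SD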;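 also: more negative B-score means stronger inhibition of thallium flux through KCNK3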
hERG protect: hERG rescue from dofetilide block, primary screen, cell-based, CHO-hERG, FluxOR thallium flux, dofetilide IC70; activation (rescue from dofetilide block), less the hit threshold, % at 10 µM; 0.51% of 310,000 active; dofetilide IC70 present;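 active = activation above the mean of controls blocked by dofetilide plus 5 SD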;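 also: thallium influx through hERG after potassium depolarization seen as dye fluorescence rise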
KCNK9 block: KCNK9 potassium channel inhibitors, primary screen, HEK293 cells, thallium flux; FluxOR thallium flux fluorescence; active compounds read low; B-score at 10 µM; 1.2% of 310,000 active;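 active = ratio B-score over 3 SD below the library mean, with starting fluorescence within 5 SD of its mean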;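 also: negative B-score means less thallium flux so channel inhibition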
Target sequence (Q9NPC2 whole entry, looked up): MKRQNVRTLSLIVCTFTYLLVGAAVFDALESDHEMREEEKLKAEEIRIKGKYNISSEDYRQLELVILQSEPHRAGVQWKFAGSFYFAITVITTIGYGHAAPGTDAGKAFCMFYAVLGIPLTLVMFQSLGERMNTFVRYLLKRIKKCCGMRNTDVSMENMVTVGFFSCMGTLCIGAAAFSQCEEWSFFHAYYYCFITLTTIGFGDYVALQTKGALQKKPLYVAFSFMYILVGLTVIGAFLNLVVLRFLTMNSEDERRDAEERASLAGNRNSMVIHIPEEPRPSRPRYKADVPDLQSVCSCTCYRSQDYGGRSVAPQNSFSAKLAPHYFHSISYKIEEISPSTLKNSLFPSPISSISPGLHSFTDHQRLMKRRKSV
KCNQ1 pot: potentiators or activators of KCNQ1 channel, primary screen, cell-based, thallium flux, high-throughput | 0.35% of 310,000 active | AID 2648, 2010 | Potassium voltage-gated channel subfamily KQT member 1 (Homo sapiens), P51787 | B-score at 10 µM | CHO-K1 KCNQ1, thallium flux FluxOR fluorescence; active compounds read high;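 active = fluorescence ratio B-score, a plate-corrected score, at least three library SD, with initial intensity B-score within 5 SD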
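assay system = KCNQ1-transfected CHO-K1 cells | medium = assay buffer with matched DMSO | probe or stimulus = depolarizing K+/Tl+ stimulus, K2SO4 and Tl2SO4 each 12.5 mM in 5x stock | dosing = single dose | incubation = dye 90 min, compound 20 min, room temperature | detection = kinetic FluxOR fluorescence, 10 s baseline plus 110 s post-stimulus | evaluation = ratio B score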
KCNQ1 block: inhibitors of human KCNQ1 channel, primary screen, cell-based, thallium flux, high-throughput | Potassium voltage-gated channel subfamily KQT member 1 (Homo sapiens), P51787 | CHO-K1 KCNQ1, FluxOR thallium flux fluorescence; active compounds read high | B-score at 10 µM | 1.3% of 310,000 active | AID 2642, 2010;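 active = compounds whose thallium flux B-score, printed positive for inhibition, exceeds three library SD while starting fluorescence stays within three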;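 also: channel opened by potassium depolarization with thallium stimulus after 20 min compound exposure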
* = called active by the depositor; i = inactive; · = no result given. Only some compounds are listed: those with a hit (about 3.1% of all), similar ones and a draw of the others.

SMILES	KCNK3 block	hERG protect	KCNK9 block	KCNQ1 pot	KCNQ1 block
CNc1nc(Nc2ccc(C(C)=O)cc2)nc(OC(C(F)(F)F)C(F)(F)F)n1	i	-6	i	i	i
CCOC(=O)c1[nH]c2ccc(OCC)cc2c1CCCN1C(=O)c2ccccc2C1=O	i	-3	i	i	i
N#CC(C(=O)NC1CC1)c1nc2ccccc2nc1N1CCCC1 (stereo not drawn)	i	-2	i	i	i
CCOc1cc(/C=C2\N=C(SC)SC2=O)cc([N+](=O)[O-])c1OC(C)=O	i	-25	i	i	12*
COc1ccc(CCNC(=O)c2ccc3nc(N4CCCCC4)sc3c2)cc1OC	i	-3	i	i	i
Cc1ccc(N2C(=O)CC(Sc3nccc(C)n3)C2=O)cc1 (stereo not drawn)	i	-5	i	i	i
CC(=O)N1N=C(c2cccc(Cl)c2)OC1c1ccc(C(C)C)cc1 (stereo not drawn)	i	-9	i	i	6*
Cc1ccc(S(=O)(=O)N2CCNC(=O)CC2)cc1	i	-5	i	i	i
CCOc1c(OC(C)=O)ccc(/C=C2\N=C(SCC)SC2=O)c1[N+](=O)[O-]	i	-25	i	i	9*
CCOC(=O)N1CCC(N2Cc3cccc(C(=O)Nc4ccc(CC)cc4)c3C2=O)CC1	i	-26	i	i	i
O=[N+]([O-])c1cc([N+](=O)[O-])c(Oc2cccc(Cl)c2Cl)cc1NN1CCCCC1	i	-6	i	i	i
COc1ccc(C(=O)C2CCCN(C(=O)c3csc(C(C)=O)c3)C2)c(C)c1 (stereo not drawn)	i	-6	i	i	i
C=CCN1C=C(C(C)=O)C(=O)CC1	i	·	·	·	·
O=C1c2ccccc2NC(c2ccccc2O)N1O (stereo not drawn)	i	-5	i	8*	i
COc1ccc(COC(=O)c2ccc(Br)c(S(=O)(=O)N3CCOCC3)c2)cc1F	i	-17	i	i	i
CCOC(=O)c1sc(NC(=O)c2cc(-c3ccccc3)nc3ccccc23)c(C#N)c1C	i	-35	i	i	8*
O=C(N/N=C/c1ccc(OC(F)F)cc1)C1=COCCO1	i	16*	i	i	i
O=C(N/N=C/c1ccccn1)c1cccc(NC(=O)c2ccccc2Cl)c1	i	-4	i	i	i
O=C(CSCSCC(=O)Nc1ccc2c(c1)OCO2)Nc1ccc2c(c1)OCO2	i	5.0*	i	i	i
S=c1[nH]c2cc(Cl)ccc2s1	i	55*	i	74*	i
O=C(CSc1nc(-c2ccc(F)cc2)cs1)NC(=O)NCc1ccco1	i	4.9*	i	i	i
CCCCCCn1c(-c2cccs2)n[nH]c1=S	i	7.9*	i	i	i
COc1ccc(-c2nc3ncccc3o2)cc1NC(=O)c1ccco1	i	-6	i	i	i
Cc1nn(C)c(C)c1CNC(=O)Nc1ccc2c(c1)OCO2	i	7.4*	i	i	i
O=C(O)c1cc(-c2cccc([N+](=O)[O-])c2)n[nH]1	i	49*	i	i	i
SMILES	KCNK3 block	hERG protect	KCNK9 block	KCNQ1 pot	KCNQ1 block
CC(C)(C)c1cc[n+](-c2[nH]c(=O)sc2/C=N/NC([S-])=Nc2ccccc2)cc1	i	-28	i	i	8*
C=CC[C@@H](CC(=O)OC(C)(C)C)C(=O)OC[C@H]1CCCN1C(=O)[C@@H](CC=C)CC(=O)N(CCO)Cc1ccccc1	i	·	·	·	·
COc1cccc(-c2nn(-c3ccccc3)cc2CN(C)C(C)c2ccon2)c1 (stereo not drawn)	i	-5	i	i	6*
Cc1ccc(C(=O)Oc2ccc([N+](=O)[O-])cc2)cc1S(=O)(=O)N1CCCCCC1	i	-8	-8.1*	i	i
CCN1/C(=C/C=C/C=C/c2sc3ccccc3[n+]2CC)Sc2ccccc21	·	-42	i	i	17*
COc1ccc(CNC(=O)C/C(C)=N/NC(=O)c2ccc(OC)cc2OC)cc1	i	-5	i	i	i
